In ChEMBL document CHEMBL1138302, “Diaryl dihydropyrazole-3-carboxamides with significant in vivo antiobesity activity related to CB1 receptor antagonism: synthesis, biological evaluation, and molecular modeling in the homology model” (J Med Chem, 2007):

Tested on: Rattus norvegicus
Assay: Inhibition of sucrose intake in Zucker fa/fa rat at 10 mg/kg, po after 4 hrs
Format: functional
Details: for inhibition in vivo at 10 mg/kg: Rattus norvegicus, Zucker, po, 4 h
How it was run: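 Female Zucker fa/fa rats (10-12 weeks, 300-350 g) trained six consecutive days on 5% sucrose with food and water withdrawn; day 7 randomized (n=6), dosed orally 10 mg/kg in 0.5% carboxymethylcellulose (2 mL/kg), exposed to sucrose 1 h later for 4 h. Consumption measured; % inhibition vs vehicle control; one-way ANOVA with Dunnett's test.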

Compound | inhibition in vivo at 10 mg/kg [%] | Inhibition [%]
Cc1ccc(C2CC(C(=O)NN3CCOCC3)=NN2c2ccc(Cl)cc2Cl)s1 (stereo unspecified) | 9.3 | 
O=C(NN1CCOCC1)C1=NN(c2ccc(Cl)cc2Cl)C(c2cccs2)C1 (stereo unspecified) | 3 | 
O=C(NN1CCCCC1)C1=NN(c2ccc(Cl)cc2Cl)C(c2ccc(Cl)cc2)C1 (stereo unspecified) | 23.6 | 
CN1CCN(NC(=O)C2=NN(c3ccc(Cl)cc3Cl)C(c3ccc(Cl)cc3)C2)CC1 (stereo unspecified) | 22.6 | 
O=C(NN1CCOCC1)C1=NN(c2ccccc2)C(c2ccc(Cl)cc2)C1 (stereo unspecified) | 0.5 | 
O=C(NN1CCOCC1)C1=NN(c2ccccc2)C(c2ccccc2)C1 (stereo unspecified) | 11.9 | 
O=C(NN1CCOCC1)C1=NN(c2ccc(Cl)cc2Cl)C(c2ccccc2)C1 (stereo unspecified) | 31.9 | 
CCCCOc1ccc(C2CC(C(=O)NN3CCOCC3)=NN2c2ccc(Cl)cc2Cl)cc1 (stereo unspecified) | 18.1 | 
O=C(NN1CCOCC1)C1=NN(c2ccc(Cl)cc2Cl)C(c2ccc3c(c2)OCO3)C1 (stereo unspecified) | 17 | 
O=C(NN1CCOCC1)C1=NN(c2ccc(Cl)cc2Cl)C(c2ccco2)C1 (stereo unspecified) | 15.1 | 
O=C(NN1CCOCC1)C1=NN(c2ccc(Cl)cc2Cl)C(c2ccc(Br)cc2)C1 (stereo unspecified) | 24.2 | 
O=C(NN1CC2CCCC2C1)C1=NN(c2ccc(Cl)cc2Cl)C(c2ccc(Cl)cc2)C1 (stereo unspecified) | 3.6 | 
O=C(NN1CCCCCC1)C1=NN(c2ccc(Cl)cc2Cl)C(c2ccc(Cl)cc2)C1 (stereo unspecified) | 8.4 | 
O=C(NN1CCCC1)C1=NN(c2ccc(Cl)cc2Cl)C(c2ccc(Cl)cc2)C1 (stereo unspecified) | 2.5 | 
O=C(NN1CCOCC1)C1=NN(c2ccc(Cl)cc2Cl)C(c2ccc(Cl)cc2)C1.O=C(O)C(=O)O (stereo unspecified) |  | 20.4
O=C(NN1CCOCC1)C1=NN(c2ccc(Cl)cc2Cl)C(c2ccc(Cl)s2)C1 (stereo unspecified) | 16.7 | 
